Screens from PubChem.
SF1 activator: activates the human nuclear receptor SF-1; AID 522; Q13285; 1.9% of 65,000 active; activation, % at 10 µM; CHO-K1 Gal4-SF-1 LBD luciferase reporter; % increase over DMSO SF-1-specific signal;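 active = activation above the mean activation of all tested compounds plus 3 SD, cut at about 50% in these data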
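Assay system: CHO-K1 cells co-transfected with Gal4 DBD–human SF-1 LBD, 5xGal4 luciferase reporter / Input: 4,000 cells per well / Incubation: 20 h compound exposure at 37 °C after 1 h cell settling / Detection: SteadyLite luciferase luminescence / Control set: DMSO negative control and −SF1 background wells / Replication: one test per compound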
D1 allo mod: allosteric modulators of human D1 dopamine receptor; B-score at 10 µM; P21728; 5.9% of 58,000 active; HEK293 D1, CRE-luciferase, dopamine EC30 potentiation; actives deviate in either direction;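 active = luminescence count or its row- and column-corrected plate score outside the 99.7% band of the plate's sample wells, on either side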
M1 antag: blocks the rat M1 muscarinic receptor response to acetylcholine; CHO-M1 cells, Fluo-4 calcium, ACh EC80 antagonist mode; hits give low values; B-score at 10 µM; 3.4% of 64,000 active; AID 628;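 active = calcium fluorescence response, raw or row-and-column corrected B-score, differing from the plate sample mean either way at a set confidence level, mostly lower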
Target sequence (P08482 whole entry, looked up): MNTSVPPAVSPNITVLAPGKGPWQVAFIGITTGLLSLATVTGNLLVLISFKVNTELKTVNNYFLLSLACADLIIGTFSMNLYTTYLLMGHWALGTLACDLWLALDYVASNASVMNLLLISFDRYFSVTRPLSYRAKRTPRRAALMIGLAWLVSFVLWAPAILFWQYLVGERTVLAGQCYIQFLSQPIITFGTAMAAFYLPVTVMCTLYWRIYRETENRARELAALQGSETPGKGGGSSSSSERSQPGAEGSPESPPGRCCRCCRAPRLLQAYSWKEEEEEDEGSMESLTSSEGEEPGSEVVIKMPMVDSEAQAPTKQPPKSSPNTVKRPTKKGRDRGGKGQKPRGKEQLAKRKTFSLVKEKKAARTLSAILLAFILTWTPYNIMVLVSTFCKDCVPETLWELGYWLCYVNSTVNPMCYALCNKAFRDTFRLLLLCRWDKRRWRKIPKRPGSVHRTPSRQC
mHtt clearance: mutant huntingtin protein clearance | HeLa Exon1htt(103Q)mCFP, aggregate imaging; zero = plate's median compound well | inhibition, % at 1.5 µM | 0.42% of 47,000 active | AID 853;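 active = inhibition of aggregate fluorescence above about 70%, also judged a hit by eye on the cell image, limit read from the data, passing the limit was not always enough; inconclusive = no rule stated for this call; inactive = not judged a hit on image review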;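 note: cells exposed to compound for three days before fixation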
M1 ag: activates the M1 muscarinic receptor | 3% of 64,000 active | B-score at 10 µM | CHO-M1 cells, Fluo-4 calcium fluorescence, agonist mode; hits give high values;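 active = fluorescence rise, raw or as B-score row- and column-corrected plate score, outside the 99.7% band of its plate's samples, either direction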
RORA act: activators of human nuclear receptor RORA; P35398; CHO-K1 Gal4-RORA LBD luciferase reporter, luminescence; percent increase over mock-subtracted basal signal; activation, % at 10 µM; 1.5% of 65,000 active;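 active = activation above the mean of all tested compounds plus 3 SD, cut at about 49% in these data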;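 note: 0% = DMSO-treated RORA cells and 100% = added signal equal to DMSO minus mock-transfected cells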
M1 agonist conf: confirmation of rat M1 muscarinic receptor agonists; shares compounds with M1 ag; CHO-M1 cells, Fluo-4 calcium fluorescence, agonist mode; actives lie on both sides; fluorescence change (max-min) at 10 µM; 19% of 1,700 active;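 active = fluorescence change differs from the solvent-only DMSO control mean at a set confidence level in both duplicate runs; inconclusive = differs from solvent-only control mean in just one of two runs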;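 note: an EC20 dose of acetylcholine follows compound addition during the same imaging run; raw fluorescence intensity difference in instrument units with no normalization to controls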
M4 agonist ctr: rat M4 muscarinic agonism, M1 counter-screen; shares compounds with M1 ag; CHO M4/Gqi5 cells, Fluo-4 calcium fluorescence, agonist mode; actives lie on both sides; fluorescence change (max-min) at 10 µM; 9% of 1,700 active;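 active = fluorescence change differing from the plate's solvent-only control wells at 99.7% confidence in both duplicates, whether higher or lower; inconclusive = differs from solvent controls in only one of two duplicates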
* hit, by the source's call; ? = inconclusive; nt = not tested or not shown. An excerpt weighted towards active compounds, which were near 11% of everything screened.

SMILES | SF1 activator | D1 allo mod | M1 antag | mHtt clearance | M1 ag | RORA act | M1 agonist conf | M4 agonist ctr
COc1ccccc1N(C)S(=O)(=O)c1ccc(C(=O)OCC(=O)NCc2ccco2)cc1 | 11.8 | nt | -0.65 | 29.5 | 6.86* | 9.3 | -18.9 | -38.2
COc1cccc(C2=CC(c3ccc(C)cc3)n3ncnc3N2)c1 (configuration not stated) | -7.0 | 0.668 | -1.05 | nt | 7.98* | 6.7 | 165* | ?
CCOn1c(=O)c(-c2cc3ccccc3o2)[n+]([O-])c2ccccc21 | 97.4* | 2.4 | -0.137 | nt | 22.9* | 60.0* | 22.9 | -13
CCCn1c(N)c(Sc2ccc(Cl)cc2)c(=O)n(CCC)c1=O | -7.6 | 0.546 | -0.414 | 22.4 | 0.115 | 5.7 | nt | nt
C=CCOc1cccc(C2C(C(=O)c3ccc(C)o3)=C(O)C(=O)N2c2nccs2)c1 (configuration not stated) | 3.1 | -0.319 | 0.334 | 20.4 | 58.4* | 26.7 | 834* | 83.6*
COc1ccc(-c2noc(CCC(=O)Nc3ccc4c(c3)OCCO4)n2)cc1 | 16.2 | -0.734 | -1.98* | nt | 3.73* | -10.6 | 19.7 | -10.6
O=C(Cn1cnc2c(nnn2-c2ccc(F)cc2)c1=O)N1CCCc2ccccc21 | 24.8 | 1.76 | 0.441 | -28.2 | -3.22* | 29.3 | 16.3 | -41.3
CS(=O)(=O)N(CC(=O)NCc1ccncc1)Cc1ccc(Cl)cc1 | -9.9 | -0.302 | -0.9 | -17.8 | 2.16* | -5.8 | -5.68 | -12.6
CCOC(=O)C1=C(CS(=O)(=O)c2ccccc2)NC(=O)NC1c1ccccc1 (configuration not stated) | 1.4 | -0.639 | 0.214 | nt | 4.26* | -9.9 | ? | ?
N#C/C(C(=O)N1CCOCC1)=C1/SC=C(c2ccccc2)N1c1ccccc1 | 2.2 | 0.82 | -1.23 | 22.9 | -0.482 | -1.0 | nt | nt
C=CCSc1nnc(-c2ccncc2)n1-c1ccc(OCC)cc1 | -5.2 | 0.029 | 0.624 | 19.3 | 1.73* | -6.4 | -12.4 | -25.1
Cc1ccc(-n2ncc3c(=O)n(Cc4ccccn4)cnc32)cc1C | 10.7 | -0.743 | 0.643 | -74.7 | 0.757 | -5.0 | nt | nt
O=C1CC(c2cc3c(cc2Br)OCO3)C2=C(CCCC2=O)N1 (configuration not stated) | -14.8 | 0.012 | -1.13 | -36.0 | 0.953 | -26.1 | nt | nt
Cc1ccc(-c2nnc(N3CCN(c4ccccn4)CC3)c3ccccc23)cc1 | -4.5 | -2.87 | -3.49* | 22.6 | 1.97* | -6.0 | ? | -52.5
O=c1c(O)c(-c2ccc(O)cc2O)oc2cc(O)cc(O)c12 | -3.8 | 0.0584 | 0.152 | nt | 26.9* | -3.6 | 73.5* | 51.7
Cc1nn(-c2ccccc2)c(Cl)c1C(=O)N1CCN(c2ncnc3c2cnn3-c2ccccc2)CC1 | -10.5 | nt | -3.4* | 35.5 | 2.54* | -37.1 | -27.3* | -56.6
Cc1ccc(-c2csc(NC(=O)CSC3=NCCS3)n2)cc1 | nt | nt | nt | -98.0 | nt | nt | nt | nt
Cc1ccc(NC(=O)c2cnc3scc(C)n3c2=O)c(C)c1 | 16.6 | 0.0383 | 0.639 | nt | 0.112 | -2.0 | nt | nt
Cc1ccc(C(=O)CN2CCC(NC(=O)C3CCCCC3)CC2)cc1 | -10.1 | -3.3 | 0.0687 | nt | -1.09 | -8.8 | nt | nt
N#C/C(=C\c1ccc(Cl)cc1Cl)c1n[nH]c(Cn2cncn2)n1 | nt | nt | nt | -5.0 | nt | nt | nt | nt
CCc1ccc(CNCc2cccnc2)cc1 | -26.0 | -0.557 | 0.0276 | -8.8 | 17.7* | 10.0 | -13.7 | ?
Cc1ccc(-c2nn[nH]n2)o1 | -4.3 | -0.682 | 0.0951 | nt | 4.31* | -7.5 | -15 | ?
O=C1CC(c2ccncc2)c2cc3c(cc2N1)OCCO3 (configuration not stated) | 3.5 | 1.05 | 0.0267 | nt | -0.8 | -0.9 | nt | nt
CN(C)C(=O)Cn1c(SCC(=O)NC2CCCCC2)nc2ccccc21 | -14.9 | -0.142 | 0.142 | nt | -0.712 | -16.5 | nt | nt
